Reference: ChEMBL document CHEMBL4325889, “Natural products hybrids: 3,5,4'-Trimethoxystilbene-5,6,7-trimethoxyflavone chimeric analogs as potential cytotoxic agents against diverse human cancer cells” (Eur J Med Chem, 2019)

What was measured:
SNB-19 = experiment: Growth inhibition of human SNB19 cells at 10 uM after 48 hrs by SRB assay relative to control; type: functional; details: SNB-19, 48 h, read-out: GI
Summary of the method: (§1)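 NCI screen against its human cancer cell line panel by the standard NCI protocol, SRB protein stain. Single dose of 10 μM. Percent growth inhibition versus control; values above 100% mean the cell population fell below the starting number. Each value is the mean of duplicates.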

BT-549 = experiment: Growth inhibition of human BT549 cells at 10 uM after 48 hrs by SRB assay relative to control; type: functional; details: BT-549, 48 h, read-out: GI
Summary of the method: (§2)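 Screened at the National Cancer Institute by the standard NCI protocol using the sulforhodamine B assay, which measures cellular protein. Single dose of 10 µM. Result is percent growth inhibition; values above 100% mean cell number fell below the initial population. Values are the average of duplicates.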

NCI-H460 = experiment: Growth inhibition of human NCI-H460 cells at 10 uM after 48 hrs by SRB assay relative to control; type: functional; details: NCI-H460, 48 h, read-out: GI; summary of the method: as §2
PC-3 = experiment: Growth inhibition of human PC3 cells at 10 uM after 48 hrs by SRB assay relative to control; type: functional; details: PC-3, 48 h, read-out: GI; summary of the method: as §2
MDA-MB-435 = experiment: Growth inhibition of human MDA-MB-435 cells at 10 uM after 48 hrs by SRB assay relative to control; type: functional; details: MDA-MB-435, 48 h, read-out: GI; summary of the method: as §2
OVCAR-8 = experiment: Growth inhibition of human OVCAR8 cells at 10 uM after 48 hrs by SRB assay relative to control; type: functional; details: OVCAR-8, 48 h, read-out: GI; summary of the method: as §2
SF-268 = experiment: Growth inhibition of human SF268 cells at 10 uM after 48 hrs by SRB assay relative to control; type: functional; details: SF-268, 48 h, read-out: GI; summary of the method: as §2
KM12 = experiment: Growth inhibition of human KM12 cells at 10 uM after 48 hrs by SRB assay relative to control; type: functional; details: KM12, 48 h, read-out: GI; summary of the method: as §2
UO-31 = experiment: Growth inhibition of human UO31 cells at 10 uM after 48 hrs by SRB assay relative to control; type: functional; details: UO-31, 48 h, read-out: GI; summary of the method: as §1
HT-29 = experiment: Growth inhibition of human HT-29 cells at 10 uM after 48 hrs by SRB assay relative to control; type: functional; details: HT-29, 48 h, read-out: GI; summary of the method: as §2
OVCAR-3 = experiment: Growth inhibition of human OVCAR3 cells at 10 uM after 48 hrs by SRB assay relative to control; type: functional; details: OVCAR-3, 48 h, read-out: GI; summary of the method: as §2
MOLT-4 = experiment: Growth inhibition of human MOLT4 cells at 10 uM after 48 hrs by SRB assay relative to control; type: functional; details: MOLT-4, 48 h, read-out: GI; summary of the method: as §2
SW-620 = experiment: Growth inhibition of human SW620 cells at 10 uM after 48 hrs by SRB assay relative to control; type: functional; details: SW-620, 48 h, read-out: GI; summary of the method: as §1
HOP-62 = experiment: Growth inhibition of human HOP62 cells at 10 uM after 48 hrs by SRB assay relative to control; type: functional; details: HOP-62, 48 h, read-out: GI; summary of the method: as §2
NCI-H522 = experiment: Growth inhibition of human NCI-H522 cells at 10 uM after 48 hrs by SRB assay relative to control; type: functional; details: NCI-H522, 48 h, read-out: GI; summary of the method: as §2
CAKI-1 = experiment: Growth inhibition of human Caki1 cells at 10 uM after 48 hrs by SRB assay relative to control; type: functional; details: CAKI-1, 48 h, read-out: GI; summary of the method: as §2
OVCAR-4 = experiment: Growth inhibition of human OVCAR4 cells at 10 uM after 48 hrs by SRB assay relative to control; type: functional; details: OVCAR-4, 48 h, read-out: GI; summary of the method: as §2
OVCAR-5 = experiment: Growth inhibition of human OVCAR5 cells at 10 uM after 48 hrs by SRB assay relative to control; type: functional; details: OVCAR-5, 48 h, read-out: GI; summary of the method: as §2
ACHN = experiment: Growth inhibition of human ACHN cells at 10 uM after 48 hrs by SRB assay relative to control; type: functional; details: read-out: GI; summary of the method: as §2
UACC-62 = experiment: Growth inhibition of human UACC62 cells at 10 uM after 48 hrs by SRB assay relative to control; type: functional; details: UACC-62, 48 h, read-out: GI; summary of the method: as §1
L132 = experiment: Cytotoxicity against human L-132 cells after 48 hrs by MTT assay; type: cell-based; details: L132, 48 h
Summary of the method: (§3)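 Normal human lung epithelial L132 and ovarian epithelial IOSE-80PC cells were tested by MTT viability assay, and IC50 was determined.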

[1] = Cytotoxicity against human IOSE-80PC cells after 48 hrs by MTT assay; type: cell-based; summary of the method: as §3

COc1cccc(NC(=O)c2cccc(-c3cc(=O)c4c(O)c(OC)c(OC)cc4o3)c2)c1
inhibition of growth at 10 µM (SNB-19): 16.4% | inhibition of growth at 10 µM (BT-549): 30.5% | inhibition of growth at 10 µM (NCI-H460): 31.4% | inhibition of growth at 10 µM (PC-3): 39.3% | inhibition of growth at 10 µM (MDA-MB-435): 22.6% | inhibition of growth at 10 µM (OVCAR-8): 62.5% | inhibition of growth at 10 µM (SF-268): 22.9% | inhibition of growth at 10 µM (KM12): 35.5% | inhibition of growth at 10 µM (UO-31): 41.7% | inhibition of growth at 10 µM (HT-29): 15.6% | inhibition of growth at 10 µM (OVCAR-3): 10.6% | inhibition of growth at 10 µM (MOLT-4): 24.2% | inhibition of growth at 10 µM (SW-620): 18.4% | inhibition of growth at 10 µM (HOP-62): 37.5% | inhibition of growth at 10 µM (NCI-H522): 59.8% | inhibition of growth at 10 µM (CAKI-1): 32.4% | inhibition of growth at 10 µM (OVCAR-4): 48% | inhibition of growth at 10 µM (OVCAR-5): 8.5% | inhibition of growth at 10 µM (ACHN): 33.8% | inhibition of growth at 10 µM (UACC-62): 44.4%

COc1ccc(C(=O)Nc2cccc(-c3cc(=O)c4c(OC)c(OC)c(OC)cc4o3)c2)cc1
inhibition of growth at 10 µM (SNB-19): 35.4% | inhibition of growth at 10 µM (BT-549): 48.6% | inhibition of growth at 10 µM (NCI-H460): 57.9% | inhibition of growth at 10 µM (PC-3): 68.1% | inhibition of growth at 10 µM (MDA-MB-435): 30.4% | inhibition of growth at 10 µM (OVCAR-8): 42.1% | inhibition of growth at 10 µM (SF-268): 41.6% | inhibition of growth at 10 µM (KM12): 53.7% | inhibition of growth at 10 µM (UO-31): 73.5% | inhibition of growth at 10 µM (HT-29): 53.3% | inhibition of growth at 10 µM (OVCAR-3): 33.2% | inhibition of growth at 10 µM (MOLT-4): 76.7% | inhibition of growth at 10 µM (SW-620): 12% | inhibition of growth at 10 µM (HOP-62): 27.5% | inhibition of growth at 10 µM (NCI-H522): 55.5% | inhibition of growth at 10 µM (CAKI-1): 42.6% | inhibition of growth at 10 µM (OVCAR-4): 38% | inhibition of growth at 10 µM (OVCAR-5): 4.43% | inhibition of growth at 10 µM (ACHN): 53% | inhibition of growth at 10 µM (UACC-62): 44.6%

COc1cc2oc(-c3cccc(NC(=O)c4ccccc4)c3)cc(=O)c2c(OC)c1OC
inhibition of growth at 10 µM (SNB-19): 8.59% | inhibition of growth at 10 µM (BT-549): 25.9% | inhibition of growth at 10 µM (NCI-H460): 21.3% | inhibition of growth at 10 µM (PC-3): 46.9% | inhibition of growth at 10 µM (MDA-MB-435): 19.3% | inhibition of growth at 10 µM (OVCAR-8): 39% | inhibition of growth at 10 µM (SF-268): 27.7% | inhibition of growth at 10 µM (KM12): 35.6% | inhibition of growth at 10 µM (UO-31): 49% | inhibition of growth at 10 µM (HT-29): 22.9% | inhibition of growth at 10 µM (OVCAR-3): 15.8% | inhibition of growth at 10 µM (MOLT-4): 59.4% | inhibition of growth at 10 µM (SW-620): 8.49% | inhibition of growth at 10 µM (HOP-62): 21.6% | inhibition of growth at 10 µM (NCI-H522): 50.7% | inhibition of growth at 10 µM (CAKI-1): 12.8% | inhibition of growth at 10 µM (OVCAR-4): 18.3% | inhibition of growth at 10 µM (OVCAR-5): -0.09% | inhibition of growth at 10 µM (ACHN): 38.4% | inhibition of growth at 10 µM (UACC-62): 33.2%

COc1ccccc1C(=O)Nc1cccc(-c2cc(=O)c3c(OC)c(OC)c(OC)cc3o2)c1
inhibition of growth at 10 µM (SNB-19): 63.8% | inhibition of growth at 10 µM (BT-549): 54.1% | inhibition of growth at 10 µM (PC-3): 70% | inhibition of growth at 10 µM (MDA-MB-435): 56.5% | inhibition of growth at 10 µM (OVCAR-8): 61.3% | inhibition of growth at 10 µM (SF-268): 45.5% | inhibition of growth at 10 µM (KM12): 61.6% | inhibition of growth at 10 µM (UO-31): 84.8% | inhibition of growth at 10 µM (HT-29): 75.4% | inhibition of growth at 10 µM (OVCAR-3): 48.6% | inhibition of growth at 10 µM (MOLT-4): 71.2% | inhibition of growth at 10 µM (SW-620): 36.6% | inhibition of growth at 10 µM (HOP-62): 42.2% | inhibition of growth at 10 µM (NCI-H522): 55.7% | IC50 (L132): > 100 µM | inhibition of growth at 10 µM (CAKI-1): 34.9% | inhibition of growth at 10 µM (OVCAR-4): 41% | IC50 [1]: > 100 µM | inhibition of growth at 10 µM (OVCAR-5): 18.8% | inhibition of growth at 10 µM (ACHN): 57% | inhibition of growth at 10 µM (UACC-62): 56.9%

COc1cc2oc(-c3cccc(NC(=O)c4ccc5c(c4)OCO5)c3)cc(=O)c2c(O)c1OC
inhibition of growth at 10 µM (SNB-19): 33.8% | inhibition of growth at 10 µM (BT-549): 24.5% | inhibition of growth at 10 µM (NCI-H460): 16.7% | inhibition of growth at 10 µM (PC-3): 22.6% | inhibition of growth at 10 µM (MDA-MB-435): 5.39% | inhibition of growth at 10 µM (OVCAR-8): 37.8% | inhibition of growth at 10 µM (SF-268): 32.5% | inhibition of growth at 10 µM (KM12): 1.48% | inhibition of growth at 10 µM (UO-31): 15.8% | inhibition of growth at 10 µM (HT-29): 15.6% | inhibition of growth at 10 µM (OVCAR-3): -4.7% | inhibition of growth at 10 µM (MOLT-4): 15.8% | inhibition of growth at 10 µM (SW-620): -1.42% | inhibition of growth at 10 µM (HOP-62): 47.9% | inhibition of growth at 10 µM (NCI-H522): 41.5% | inhibition of growth at 10 µM (CAKI-1): 34.4% | inhibition of growth at 10 µM (OVCAR-4): 25.8% | inhibition of growth at 10 µM (OVCAR-5): 13.7% | inhibition of growth at 10 µM (ACHN): 30.5% | inhibition of growth at 10 µM (UACC-62): 41.4%
